Screens deposited in PubChem by several laboratories.
PglD DTNB: inhibitors of Campylobacter jejuni PglD acetyltransferase | purified PglD enzyme, DTNB colorimetric CoA detection | inhibition, % at 12.5 µM | 0.098% of 360,000 active; in the data active = inhibition above about 16%, passing the limit was not always enough
Ecoli rRNA inh: selective bacterial rRNA inhibition in E. coli; AID 720706; GFP signal change (wild-type ribosome), % (test concentration not listed); 1.6% of 350,000 active; E. coli WT GFP vs humanized-ribosome RFP mutants, fluorescence, 24 h; active compounds read low; DMSO median 0, no signal -100;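 active = significant combined selectivity score with lowered wild-type GFP, culture density cut under 30%, mutant RFP and density less affected; inactive = any of these conditions unmet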
Cneo AK release: causes C. neoformans cell lysis. adenylate kinase release luminescence, 4 h; normalised: neutral wells 0, clomiphene wells 100. lysis activity, % at 15 µM. 0.2% of 360,000 active. AID 651654;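 active = mean lysis activity across replicates of at least 80%, whatever share of replicates individually reach that level; inactive = mean lysis activity below 80%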
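Material – log-phase Cryptococcus neoformans yeast cells · Input – 5 × 10^6 yeast cells/mL · Medium – fresh YPD growth medium · Doses – single compound concentration per well · Timing – static 4 h at 37 °C with compound, 1 h detection · Detection – adenylate kinase release luminescence · Read-out – signal increase indicating cell lysis · Control set – Clomiphene as positive lysis control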
Yeast superoxide: yeast age-related superoxide inhibition as caloric restriction mimetic; S. cerevisiae aged cells, superoxide DHE fluorescence; active compounds read low; superoxide response (% of plate mean), % at 10 µM; 0.18% of 330,000 active; AID 2690;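 active = superoxide response under a set limit, about three screen SD below normal, cut at about 65% in these data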;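 also: yeast aged for seven days with compound at 30 °C before DHE staining; 100% = average MFI of all compound-treated wells on the plate with controls excluded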
SUMO Mot1 rescue: SUMOylation pathway inhibition by Mot1-301 growth rescue; S. cerevisiae Mot1-301 growth rescue, ATP luminescence, 38.5C; percent above DMSO median, 100 means doubled; growth rescue, % at 18.8 µM; 1% of 320,000 active;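 active = every valid replicate shows activation above 250% relative to neutral control wells; inactive = the rest, any valid replicate at or below 250%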;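 also: OY570 slx delta 5 strain wells were the positive control but not used for scaling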
* = called active by the depositor. The list is not random: actives were taken first. Their share in the collection is about 2.2%.

What do the screens show for `COc1ccccc1NC(=O)N[C@H]1CC[C@@H](CCn2cc(-c3ccccc3OC)nn2)O[C@@H]1CO`?
PglD DTNB: -2.5; Ecoli rRNA inh: 1.8; Cneo AK release: 99.1*

Results for Cc1ccc(C(=O)Nc2cccc(-c3cn4ccccc4n3)c2)cc1 ?
Ecoli rRNA inh: -29.1*; Yeast superoxide: 109.6; SUMO Mot1 rescue: 10.5

What do the screens show for `COc1ccc(N2CC(C(=O)NCCc3ccc(OC)c(OC)c3)CC2=O)cc1` (stereo not given)?
PglD DTNB: 0.8; Cneo AK release: 0.4; Yeast superoxide: 96.7; SUMO Mot1 rescue: -7.7

Results for CC(=O)c1c(C)nc2ccc(C)cc2c1-c1ccccc1 ?
Ecoli rRNA inh: -35.8*; Cneo AK release: -1.9; Yeast superoxide: 108.7; SUMO Mot1 rescue: 0.7

How did C[C@@H]1CN([C@H](C)CO)S(=O)(=O)c2ccc(C#CC3CC3)cc2O[C@H]1CN(C)CC1CCOCC1 do in these assays?
PglD DTNB: 0.9; Ecoli rRNA inh: -7.1; Cneo AK release: 85.2*

Results for CN(C)CCNC(=O)c1ccc2c(=O)n(Cc3ccc(Cl)cc3)c(=S)[nH]c2c1 ?
PglD DTNB: 9.7; Ecoli rRNA inh: -29.2; Cneo AK release: -2.1; Yeast superoxide: 94.1; SUMO Mot1 rescue: 75.1

What do the screens show for `COc1cc(/C=C2/SC(=S)N(Cc3ccccc3)C2=O)ccc1OS(C)(=O)=O`?
PglD DTNB: 1.1; Ecoli rRNA inh: 8.7; Cneo AK release: -2.0; Yeast superoxide: 103.3; SUMO Mot1 rescue: 0.6

What do the screens show for `CCCCN1C(=O)C(O)(CC(=O)c2c(C)n[nH]c2C)c2cc(Br)ccc21` (stereo not given)?
PglD DTNB: 2.6; Ecoli rRNA inh: -21.4*; Yeast superoxide: 112.5; SUMO Mot1 rescue: 14.9

What do the screens show for `Cn1nc(C(C)(C)C)cc1NC(=O)Nc1cc(Cl)cc(Cl)c1`?
PglD DTNB: -4.5; Ecoli rRNA inh: -20.4*; Cneo AK release: 1.1; Yeast superoxide: 113.4; SUMO Mot1 rescue: -9.5

Results for COc1ccc(CCNC(=O)c2ccc(-c3ccc([N+](=O)[O-])cc3Cl)o2)cc1 ?
PglD DTNB: -3.2; Ecoli rRNA inh: -22.9*; Cneo AK release: -3.2; Yeast superoxide: 80.1; SUMO Mot1 rescue: -4.8

Results for COc1cc(/C=C/C(=O)OCC(=O)Nc2ccc3c(c2)OCO3)ccc1O ?
PglD DTNB: -5.2; Ecoli rRNA inh: -11.8; Cneo AK release: -1.3; Yeast superoxide: 114.0; SUMO Mot1 rescue: 3.6

What do the screens show for `C[C@H]1CCCCO[C@@H](CN(C)C(=O)C2CCCCC2)[C@@H](C)CN([C@@H](C)CO)C(=O)c2cc(NC(=O)c3ccccc3)ccc2O1`?
PglD DTNB: -1.8; Ecoli rRNA inh: -3.7; Cneo AK release: 0.8

What do the screens show for `Cn1ccc2c(-c3ccc(CO)cc3)cc3c(c21)C1CCC3C1` (stereo not given)?
PglD DTNB: 3.8; Ecoli rRNA inh: -30.4*; Cneo AK release: 0.3

How did C[C@@H]1CN([C@H](C)CO)C(=O)c2cc(NC(=O)Nc3ccc4c(c3)OCO4)ccc2O[C@H]1CN(C)Cc1ccc(C(F)(F)F)cc1 do in these assays?
PglD DTNB: 4.2; Ecoli rRNA inh: -5.3; Cneo AK release: -2.1

What do the screens show for `CC(c1ccon1)N(C)C(=O)c1ccc2nc(Cc3cccc(Cl)c3)oc2c1` (stereo not given)?
PglD DTNB: -4.4; Ecoli rRNA inh: -28.2*; Cneo AK release: -1.9; Yeast superoxide: 105.6; SUMO Mot1 rescue: 43.7

How did C[C@@H]1CN([C@@H](C)CO)C(=O)Cc2cc(NC(=O)c3ccncc3)ccc2O[C@@H]1CN(C)C(=O)Nc1ccccc1 do in these assays?
Ecoli rRNA inh: 3.9

What do the screens show for `O=c1cc(N2CCCCC2)c(-c2ccccc2)nn1Cc1ccccc1`?
Ecoli rRNA inh: -59.8; Yeast superoxide: 118.9; SUMO Mot1 rescue: -5.7

What do the screens show for `O=[N+]([O-])c1ccc(NN=C(C2CC2)C2CC2)c([N+](=O)[O-])c1`?
PglD DTNB: -1.6; Ecoli rRNA inh: -21.5*; Cneo AK release: 1.8

How did CCOC(=O)Cn1c(C)[n+](CC(=O)c2ccccc2)c2ccccc21 do in these assays?
PglD DTNB: 5.9; Ecoli rRNA inh: 0.7; Cneo AK release: 1.5; Yeast superoxide: 65.5*; SUMO Mot1 rescue: 10.0

What do the screens show for `O=C(CCNS(=O)(=O)c1ccc(Cl)cc1)N1CCN(c2ccccn2)CC1`?
PglD DTNB: 6.0; Ecoli rRNA inh: -2.7; Cneo AK release: -1.9; Yeast superoxide: 108.0; SUMO Mot1 rescue: 269.0*

Results for Cc1ccc2c(c1)c(CC(=O)Nc1ccc(C)c(F)c1)c(C(=O)O)n2C ?
PglD DTNB: -3.3; Ecoli rRNA inh: -24.4*; Cneo AK release: 0.5; Yeast superoxide: 105.0; SUMO Mot1 rescue: 14.4

Results for CC1CCc2nc3ccccc3c(C(=O)OCC(=O)N(C)C3CCS(=O)(=O)C3)c2C1 (stereo not given) ?
Ecoli rRNA inh: -6.2; Yeast superoxide: 93.4; SUMO Mot1 rescue: 4.0

How did CC(C)NC(=O)N(C)C[C@H]1OCCCC[C@H](C)Oc2ccc(N(C)C)cc2C(=O)N([C@@H](C)CO)C[C@@H]1C do in these assays?
PglD DTNB: 1.3; Cneo AK release: -1.3

Results for CO[C@H]1CN(C)C(=O)c2ccc(NC(C)=O)cc2OC[C@@H](C)N(C(=O)CN2CCOCC2)C[C@@H]1C ?
PglD DTNB: -1.9; Cneo AK release: 6.8

Results for O=C(NCC(c1ccco1)N1CCCCC1)c1ccc(NS(=O)(=O)c2ccc(F)cc2)cc1 (stereo not given) ?
PglD DTNB: 0.8; Ecoli rRNA inh: -20.3*; Cneo AK release: 4.7; Yeast superoxide: 79.5; SUMO Mot1 rescue: -4.6

Results for O=C(CSc1ncnc2c1cnn2-c1ccc(Cl)cc1)NCc1ccc2c(c1)OCO2 ?
PglD DTNB: 0.9; Cneo AK release: 600.1*; Yeast superoxide: 97.2; SUMO Mot1 rescue: 0.6

Results for COc1ccc(Cl)cc1NC(=S)N1CCN(C(=O)c2ccco2)CC1 ?
Yeast superoxide: 93.6; SUMO Mot1 rescue: 357.0*

What do the screens show for `O=S(=O)(c1cccc(-c2csc(-c3ccccc3)n2)c1)N1CCOCC1`?
PglD DTNB: -11.2; Cneo AK release: 2.3; Yeast superoxide: 90.5; SUMO Mot1 rescue: 0.7

Results for COc1cccc(S(=O)(=O)N2CCCCN3[C@H](CO)[C@H](c4ccc(C5=CCCCC5)cc4)[C@H]3C2)c1 ?
PglD DTNB: 3.0; Ecoli rRNA inh: -31.6*; Cneo AK release: 44.6

How did COc1cccc(NC(=O)NCCc2ccc(Cl)cc2)c1 do in these assays?
PglD DTNB: 2.9; Ecoli rRNA inh: -23.9*; Cneo AK release: -0.9; Yeast superoxide: 112.6; SUMO Mot1 rescue: 0.9

Results for CC1C(=O)Nc2ccccc2N1C(=O)c1ccc(Cl)c(Cl)c1 (stereo not given) ?
PglD DTNB: 4.0; Ecoli rRNA inh: -26.8*; Cneo AK release: -0.7; Yeast superoxide: 97.5; SUMO Mot1 rescue: 330.1

How did Cc1cccc(C)c1OCC(O)CN1CCN(c2ccccc2)CC1 (stereo not given) do in these assays?
PglD DTNB: 1.5; Ecoli rRNA inh: -28.7*; Cneo AK release: -1.0; Yeast superoxide: 93.1; SUMO Mot1 rescue: 56.5
